Results from different studies.
Each line is one published result; the experiments were not run side by side.
MERTK: Tyrosine-protein kinase Mer (MERTK, Homo sapiens, UniProt Q12866)
CXCR4: C-X-C chemokine receptor type 4 (CXCR4, Homo sapiens, UniProt P61073)
MDH2: Malate dehydrogenase, mitochondrial (MDH2, Sus scrofa, UniProt P00346)
CYP2C9: Cytochrome P450 2C9 (CYP2C9, Homo sapiens, UniProt P11712)
AKT1: RAC-alpha serine/threonine-protein kinase (AKT1, Homo sapiens, UniProt P31749)
CDK9 with cyclin T1: Cyclin-dependent kinase 9, with cyclin T1 (CDK9, Homo sapiens, UniProt P50750)
NTRK3: NT-3 growth factor receptor (NTRK3, Homo sapiens, UniProt Q16288)
PLA2G5: Phospholipase A2 group V (PLA2G5, Homo sapiens, UniProt P39877)

Cc1ccc(C(=O)Nc2ccc(Oc3cc4cnn(C)c4cc3-c3cn[nH]c3)c(F)c2)c(=O)n1-c1ccc(F)cc1
IC50 (MERTK; cell growth or viability; ATP luminescence): 0.01 µM

C/C(=C\C(=O)OCCCCCCCCC(=O)O)C[C@@H]1OC[C@H](C[C@@H]2O[C@H]2[C@@H](C)[C@H](C)O)[C@@H](O)[C@H]1O
IC50 (CXCR4; calcium signal; antagonist): > 100 µM

COc1ccc(S(=O)(=O)Nc2ccc(-c3nc4cc(NS(=O)(=O)c5ccc(OC)cc5)ccc4o3)cc2)cc1
IC50 (MDH2; enzyme activity; inhibitor): > 62.5 µM

CN1CCN(c2ccc(Nc3ncc4cc(C#N)c(=O)n(C5CCCC5)c4n3)cc2)CC1
IC50 (Cyclin-dependent kinase 1, with cyclin A (CDK1, Homo sapiens, UniProt P06493); enzyme activity; inhibitor): 7.41 µM

CCc1ccc(OCc2nnc(SCc3nc(C)no3)n2Cc2ccccc2)cc1
IC50 (CXCR4; β-arrestin recruitment): 50 µM

O=C(Nc1ccc2[nH]nc(-c3ccncc3)c2c1)[C@@H]1CCN(CC(=O)N2CCN(c3ccc(-c4ncccn4)cc3)CC2)C1
IC50 (Mitogen-activated protein kinase 3 (MAPK3, Homo sapiens, UniProt P27361); enzyme activity; inhibitor; radiometric): 0.0042 µM

Nc1nc(N)c2nc(CNc3cccc4ccccc34)cnc2n1
IC50 (CYP2C9; enzyme activity; inhibitor; luciferase): 11 µM

Cc1noc(C)c1CN(C(=O)CCc1nc(Cc2ccccc2)no1)c1ccccc1
IC50 (CXCR4; β-arrestin recruitment): 200 µM

COc1c(Br)cccc1C(=O)Nc1ccc(Sc2nc3ccccc3s2)cc1
IC50 (MDH2; enzyme activity; inhibitor): > 62.5 µM

CC/C(=N\NC(=O)C(C)Nc1ccccc1)c1ccc(O)c(C)c1O (stereo not drawn)
IC50 (Serine/threonine-protein kinase Sgk2 (SGK2, Homo sapiens, UniProt Q9HBY8); enzyme activity; inhibitor): 0.0117 µM

CC(C)(C)n1nc(-c2ccc3nc(OC4CC4)ccc3c2)c(C(N)=O)c1N
IC50 (Calcium/calmodulin-dependent protein kinase kinase 2 (CAMKK2, Homo sapiens, UniProt Q96RR4); cell-free assay): > 10 µM

Cc1cnc(-c2ccc(-c3ccc(NC(=O)Nc4c(F)cc(F)cc4F)cc3F)c3c2C(=O)NC3)[nH]1
IC50 (Proto-oncogene tyrosine-protein kinase Src (SRC, Homo sapiens, UniProt P12931); enzyme activity; inhibitor): 0.0004 µM

CCS(=O)(=O)c1ncc(N(Cc2ccccc2)Cc2ccco2)c(C(=O)Nc2ccc(C)cc2)n1
IC50 (CXCR4; β-arrestin recruitment; antagonist): 25 µM

O=S(=O)(Nc1ccc(-c2nc3cc(NS(=O)(=O)c4ccccc4Cl)ccc3o2)cc1)c1ccccc1Cl
IC50 (MDH2; enzyme activity; inhibitor): > 62.5 µM

CC(=O)NS(=O)(=O)c1ccc(NC(=O)C=CC(=O)O)cc1
IC50 (Dipeptidyl peptidase 4 (DPP4, Homo sapiens, UniProt P27487); enzyme activity; inhibitor; fluorescence): 59.3 µM

COc1ccc(S(=O)(=O)Nc2ccc3oc(-c4ccc(NS(=O)(=O)c5cc(F)ccc5OC)cc4)nc3c2)cc1
IC50 (MDH2; enzyme activity; inhibitor): > 62.5 µM

CC(C)(C)n1nc(-c2cnc3cc(OC4CC4)ccc3c2)c(C(N)=O)c1N
IC50 (AKT1; cell-free assay): > 10 µM

COc1ccc(S(=O)(=O)Nc2ccc3oc(-c4ccc(NC(=O)c5cccc(C)c5[N+](=O)[O-])cc4)nc3c2)cc1
IC50 (MDH2; enzyme activity; inhibitor): > 62.5 µM

CNC(=O)c1cc2c(Oc3ccc(NC(=O)C4(C(=O)Nc5ccc(F)cc5)CC4)cc3)ccnc2cc1OC
IC50 (MERTK; enzyme activity; inhibitor; TR-FRET): 0.003 µM

Nn1cnnc1O
IC50 (DNA dC->dU-editing enzyme APOBEC-3A (Homo sapiens, UniProt P31941); enzyme activity; inhibitor): > 100 µM

CCS(=O)(=O)c1ncc(N(Cc2ccco2)Cc2ccco2)c(C(=O)Nc2c(C)cccc2C)n1
IC50 (CXCR4; β-arrestin recruitment; antagonist): 13 µM

O=P([O-])(O)C(O)(C[n+]1cccc(-c2ccccc2)c1)P(=O)(O)O (stereo not drawn)
IC50 (Geranylgeranyl pyrophosphate synthase (GGPS1, Homo sapiens, UniProt O95749); enzyme activity; inhibitor): 15.8 µM

COc1c(C(=O)/C=C(\O)c2ccccc2)ccc2occc12
IC50 (CDK9 with cyclin T1; enzyme activity; inhibitor; ADP detection): > 100 µM

CCn1c(COC(=O)c2ccccc2NC(=O)c2ccco2)nc2cc(S(=O)(=O)N(C)C)ccc21
IC50 (CXCR4; β-arrestin recruitment; antagonist): 63 µM

NCc1ccc(Nc2ncc(F)c(Nc3ccccc3)n2)cc1
IC50 (Activin receptor type-1 (ACVR1, Homo sapiens, UniProt Q04771); enzyme activity; inhibitor; lysate): > 10 µM

CCn1ncc2c1-c1cnc(N)c(c1)O[C@H](C)c1cc(F)ccc1-c1nn(C)nc1C2
IC50 (NTRK3; enzyme activity; inhibitor; radiometric): 0.154 µM

CCN1CCN(Cc2ccc(NC(=O)c3ccc(C)c(NC(=O)c4cncc(I)c4)c3)cc2C(F)(F)F)CC1
IC50 (Ephrin type-A receptor 2 (EPHA2, Homo sapiens, UniProt P29317); enzyme activity; inhibitor; ADP detection): 0.578 µM

COc1ccc(S(=O)(=O)Nc2ccc3oc(-c4ccc(NC(=O)c5ccc(Cl)s5)cc4)nc3c2)cc1
IC50 (MDH2; enzyme activity; inhibitor): > 62.5 µM

C=CC(=O)Nc1ccc(N2CCC[C@@H](Nc3ncc(Cl)c(-c4c[nH]c5ccccc45)n3)C2)cc1C
IC50 (CDK9 with cyclin T1; enzyme activity; inhibitor; FRET): 0.165 µM

O=C(O)c1cc(O)c(O)c(O)c1
IC50 (PLA2G5; enzyme activity; inhibitor; Ellman): 9.79 µM

O=c1cc(-c2ccccc2)oc2c1ccc1ccccc12
IC50 (CDK9 with cyclin T1; enzyme activity; inhibitor; ADP detection): > 100 µM

O=C(O)/C=C/c1ccc(O)cc1
IC50 (PLA2G5; enzyme activity; inhibitor; Ellman): 55.1 µM

CCN(CC)CCOCCN(Cc1ccccc1)Cc1nc(Cc2ccccc2)no1
IC50 (CXCR4; β-arrestin recruitment): 398 µM

O=S(=O)(Nc1ccc(-c2nc3cc(NS(=O)(=O)c4cccc(C(F)(F)F)c4)ccc3o2)cc1)c1cccc(C(F)(F)F)c1
IC50 (MDH2; enzyme activity; inhibitor): > 62.5 µM

CCOC(=O)C1CCN(C(=O)c2ccc(N(CC)Cc3cnc4nc(N)nc(N)c4n3)cc2)CC1
IC50 (CYP2C9; enzyme activity; inhibitor; luciferase): 8.51 µM

C[C@@H](N)COc1ccc(-c2cnc3ccc(N[C@H](C)c4cccc(F)c4)nn23)cc1
IC50 (NTRK3; enzyme activity; inhibitor): 0.0042 µM

COc1cc(/C=C/C(=O)c2ccc(NC(=O)c3ccccc3CN3C(=O)c4ccccc4C3=O)cc2)cc(OC)c1OC
IC50 (Tubulin beta-5 chain (TUBB, Homo sapiens, UniProt P07437); tubulin polymerisation; inhibitor; ELISA): 2.32 µM

CC(=O)c1ccc(/N=N/c2cc(/C=C/C(=O)O)ccc2O)cc1
IC50 (PLA2G5; enzyme activity; inhibitor; Ellman): 42.5 µM

COc1ccc2c(Oc3ccc4c(C(=O)Nc5ccccc5N)cccc4c3)ccnc2c1
IC50 (AKT1; enzyme activity; inhibitor): > 0.5 µM

O=C(Nc1ccn(Cc2ccc(O)cc2C(F)(F)F)n1)c1c(F)cccc1F
IC50 (Voltage-dependent T-type calcium channel subunit alpha-1H (CACNA1H, Homo sapiens, UniProt O95180); ion current; inhibitor): > 10 µM

O=S(=O)(Nc1ccc(-c2nc3cc(NS(=O)(=O)c4ccc(F)cc4)ccc3o2)cc1)c1ccc(F)cc1
IC50 (MDH2; enzyme activity; inhibitor): > 62.5 µM

CC(=O)c1cccc(/N=N/c2cc(/C=C/C(=O)O)ccc2O)c1
IC50 (PLA2G5; enzyme activity; inhibitor; Ellman): 43.9 µM
